Laboratory results taken from ChEMBL document CHEMBL1146596, “New lupane derived compounds with pro-apoptotic activity in cancer cells: synthesis and structure-activity relationships” (2003).

Test system: CCRF-CEM
Experiment: Cytotoxicity against chemosensitive CEM-T lymphoblastc leukemia cell line.
Format: functional, Homo sapiens
Procedure, shortened: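 Cells were kept in DMEM/RPMI 1640 with 10% fetal calf serum, 2 mM glutamine and antibiotics. They were seeded at 2500–30 000 cells/well according to growth characteristics and preincubated 24 h at 37 °C, 5% CO2. Four-fold compound dilutions were tested in duplicate for 72 h. MTT was then added for 1–4 h, the formazan was dissolved in 10% SDS (pH 5.5) overnight, and OD was read at 540 nm. Survival was taken relative to mean control, and TCS50 was derived from dose–response curves.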

SMILES | TCS50 [µM]
COC(=O)C[C@]1(COC(C)=O)CC[C@]2(C)[C@H](CC[C@@H]3[C@@]4(C)CC[C@H](OC(C)=O)C(C)(C)[C@@H]4CC[C@]32C)C1=O | >250
CC(=O)O[C@H]1CC[C@]2(C)[C@H]3CC[C@@H]4C5=C(C(C)C)C(=O)C[C@]5(C(=O)OCOC(=O)C(C)(C)C)CC[C@@]4(C)[C@]3(C)CC[C@H]2C1(C)C | 62.7
COC(=O)[C@]1(COC(C)=O)CC[C@]2(C)[C@H](CC[C@@H]3[C@@]4(C)CC[C@H](OC(C)=O)C(C)(C)[C@@H]4CC[C@]32C)C1=O | 120
CC(=O)O[C@H]1CC[C@]2(C)[C@H]3CC[C@@H]4C5=C(C(C)C)C(=O)C(=O)[C@]5(C(=O)OCOC(=O)C(C)(C)C)CC[C@@]4(C)[C@]3(C)CC[C@H]2C1(C)C | 105.4
COC(=O)C[C@]1(C(=O)OCOC(C)=O)CC[C@]2(C)[C@H](CC[C@@H]3[C@@]4(C)CC[C@H](OC(C)=O)C(C)(C)[C@@H]4CC[C@]32C)C1=O | 94
CC(=O)OCOC(=O)[C@@]12CC[C@]3(C)[C@H](CC[C@@H]4[C@@]5(C)CC[C@H](OC(C)=O)C(C)(C)[C@@H]5CC[C@]43C)C1=C(C(C)C)C(=O)C2=O | 3
CC(=O)OC[C@@]12CC[C@]3(C)[C@H](CC[C@@H]4[C@@]5(C)CC[C@H](OC(C)=O)C(C)(C)[C@@H]5CC[C@]43C)C1=C(C(C)C)C(=O)C2 | 14
COC(=O)C[C@]1(C(=O)OC)CC[C@]2(C)[C@H](CC[C@@H]3[C@@]4(C)CC[C@H](OC(C)=O)C(C)(C)[C@@H]4CC[C@]32C)C1=O | >250
CC(=O)OC[C@@]1(CC(=O)C(=O)C(C)C)CC[C@]2(C)[C@H](CC[C@@H]3[C@@]4(C)CC[C@H](OC(C)=O)C(C)(C)[C@@H]4CC[C@]32C)C1=O | >250
CC(=O)OCOC(=O)[C@]1(COC(C)=O)CC[C@]2(C)[C@H](CC[C@@H]3[C@@]4(C)CC[C@H](OC(C)=O)C(C)(C)[C@@H]4CC[C@]32C)C1=O | 86
CC(=O)OCOC(=O)[C@@]12CC[C@]3(C)[C@H](CC[C@@H]4[C@@]5(C)CC[C@H](OC(C)=O)C(C)(C)[C@@H]5CC[C@]43C)C1=C(C(C)C)C(=O)C2 | >250
COC(=O)[C@@]1(CC(=O)C(=O)C(C)C)CC[C@]2(C)[C@H](CC[C@@H]3[C@@]4(C)CC[C@H](OC(C)=O)C(C)(C)[C@@H]4CC[C@]32C)C1=O | 107
COC(=O)CC[C@]1(C)[C@@H](C(=O)OC)CC[C@@H]2[C@@]3(C)CC[C@H](OC(C)=O)C(C)(C)[C@@H]3CC[C@]21C | >250
CC(=O)O[C@H]1CC[C@]2(C)[C@H]3CC[C@H](C(=O)O)[C@@](C)(CCC(=O)O)[C@]3(C)CC[C@H]2C1(C)C | >250
CC(=O)OC[C@@]12CC[C@]3(C)[C@H](CC[C@@H]4[C@@]5(C)CC[C@H](OC(C)=O)C(C)(C)[C@@H]5CC[C@]43C)C1=C(C(C)C)C(=O)C2=O | 66
CC(=O)OC[C@@]1(CC(=O)O)CC[C@]2(C)[C@H](CC[C@@H]3[C@@]4(C)CC[C@H](OC(C)=O)C(C)(C)[C@@H]4CC[C@]32C)C1=O | 5
CC(=O)O[C@H]1CC[C@]2(C)[C@H]3CC[C@H](C(=O)OCOC(=O)C(C)(C)C)[C@@](C)(CCC(=O)OCOC(=O)C(C)(C)C)[C@]3(C)CC[C@H]2C1(C)C | >250
